# From PubChem BioAssay
# MrgX1 allo act – positive allosteric modulators of MrgX1, primary screen, HEK293 cells, Fluo-4 calcium flux; B-score at 10 µM; 310,000 tested, 0.63% active; FDSS; hits give high values;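 active = plate-corrected calcium response at least 3 library SD above typical, normal starting fluorescence, not activating the receptor alone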;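 also: compound read alongside a low EC10 to EC30 dose of BAM8-22 agonist; peak minus trough fluorescence over baseline measured at the second addition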
# Target sequence (Q96LB2 whole entry, looked up): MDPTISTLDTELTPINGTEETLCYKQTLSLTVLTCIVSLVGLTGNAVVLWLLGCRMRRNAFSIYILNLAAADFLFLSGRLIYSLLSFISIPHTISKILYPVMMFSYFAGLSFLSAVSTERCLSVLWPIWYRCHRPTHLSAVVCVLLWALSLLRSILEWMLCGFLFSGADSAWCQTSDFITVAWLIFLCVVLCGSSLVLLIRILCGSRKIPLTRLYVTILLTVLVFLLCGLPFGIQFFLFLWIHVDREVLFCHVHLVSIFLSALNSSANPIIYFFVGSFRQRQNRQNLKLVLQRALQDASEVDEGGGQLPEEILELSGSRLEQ
# RGS4 inh – RGS4 inhibitors, primary screen, cell-based, HEK293 M3R inducible RGS4, calcium flux | B-score at 10 µM | 310,000 tested, 0.45% active | AID 463165, 2010 | Fluo-4 calcium flux; hits give high values; triggered by carbachol at its EC20 | Regulator of G-protein signaling 4 (Homo sapiens), P49798;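 active = B-score, a plate-corrected calcium signal, over three deviations above library mean, with baseline fluorescence within five deviations of library mean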;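 also: RGS4 expression induced by doxycycline in cells with stable M3 receptor; B-score is computed from the integrated fluorescence ratio over baseline after carbachol; higher B-score means a larger calcium signal and so more RGS4 inhibition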
# Target sequence (P49798 whole entry, looked up): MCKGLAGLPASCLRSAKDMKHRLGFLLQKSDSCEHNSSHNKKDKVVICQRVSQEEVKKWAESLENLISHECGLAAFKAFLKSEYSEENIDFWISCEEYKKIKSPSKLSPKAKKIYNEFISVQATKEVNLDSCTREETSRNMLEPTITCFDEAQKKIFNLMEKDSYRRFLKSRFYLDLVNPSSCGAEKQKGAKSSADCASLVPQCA
# RGS4 act – RGS4 potentiators or activators, primary screen, cell-based, HEK293 M3R inducible RGS4, calcium flux; carbachol calcium flux Fluo4; hits give low values; B-score at 10 µM; 310,000 tested, 0.92% active;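 active = B-score of the integrated calcium signal more than 4 SD below the library mean, with starting fluorescence not abnormally high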;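 also: negative B-score means reduced calcium response which marks RGS4 activation or potentiation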
#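 Material: M3R-expressing HEK293 line, RGS4 induced by doxycycline | Schedule: Overnight RGS4 induction, 30 min dye load 37 °C, 20 min compound RT | Measured by: Fluo4 fluorescence kinetic imaging of calcium | Read-out: Integrated calcium ratio converted to B score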
# MrgX1 antag – antagonists of human MrgX1 receptor, primary screen, HEK293 cells, Fluo-4 calcium flux. Mas-related G-protein coupled receptor member X1 (Homo sapiens), Q96LB2. BAM8-22 antagonism; hits give low values. B-score at 10 µM. 310,000 tested, 1.3% active. AID 588676, 2011;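 active = calcium-response B-score plate-corrected more than 3 library SD below zero, starting fluorescence within 5 deviations, no agonist response on first addition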;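 also: peak minus trough fluorescence over baseline after final BAM8-22 challenge near maximal dose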
# MrgX1 agonist – agonists of human MrgX1 receptor, primary screen, HEK293 cells, Fluo-4 calcium flux | B-score at 10 µM | Fluo-4 calcium fluorescence, agonist mode; hits give high values | AID 588627, 2011 | 310,000 tested, 0.44% active;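 active = calcium response B-score plate-corrected fluorescence ratio at least 3 library SD, with starting fluorescence B-score inside 5 SD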
#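 Material: MrgX1-expressing HEK293 cells / Dosing: compound as first of three additions / Incubation: overnight seeding, then 1 h dark dye loading / Signal: Fluo-4 NW calcium fluorescence / Evaluation: B-scored fluorescence response ratio / Benchmarks: positive and negative control wells on each plate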
# An asterisk follows results filed as active; i = inactive; . = no result given. Hits are enriched below; roughly 3.5% of the tested compounds scored in any of these assays.
SMILES,MrgX1 allo act,RGS4 inh,RGS4 act,MrgX1 antag,MrgX1 agonist
CC(C)(C)c1ccc(/C=C/C(=O)Nc2nncs2)cc1,i,i,i,-4.84*,i
OCCCNCc1ccc(N(c2ccccc2)c2ccccc2)cc1,i,i,-7.29*,i,i
Cc1ccc(C)c(NC(=S)N(C)CCO)c1,i,i,i,i,i
O=C1NC(c2cccs2)C(C(=O)c2ccccc2)C(O)(C(F)(F)F)N1 (stereo not drawn),i,i,i,i,i
Cc1nn(-c2ccc(Cl)cc2)c2[nH]c(CCl)cc(=O)c12,i,i,i,i,i
Cc1cc2n(n1)C(c1ccccc1)CC(c1ccc(Br)cc1)=N2 (stereo not drawn),15*,.,.,i,i
Cc1ccc(NC(=S)N2CCC(NC(=O)c3ccc(F)cc3)CC2)cc1C,i,i,i,i,i
O=C(CC1Sc2ccccc2NC1=O)Nc1ccccc1[N+](=O)[O-] (stereo not drawn),i,i,i,-6.72*,i
c1ccc(Cc2ccc(OCCCNC3CCCC3)cc2)cc1,i,i,-12.3*,i,i
CC1=CC=CC2=NC(=O)CC(C)(C(=O)O)N12 (stereo not drawn),i,i,i,i,i
CCNc1ccc(Br)cc(C(=O)/C=C/c2ccc(Cl)cc2Cl)c1=O,i,i,i,-6.1*,i
COc1ccccc1C1=NNC(=Nc2cccc(S(=O)(=O)N(C)C)c2)SC1,i,i,i,-4.98*,i
O=C1ON=C(c2ccc(Cl)cc2)/C1=C/c1ccc(O)cc1,i,i,i,i,34.2*
CCCOC(=O)c1c(-c2ccc(OC)cc2)oc2ccc(-c3ccc(OC)nc3)cc12,i,i,i,-8.26*,i
Cc1cn([C@H]2C=C[C@@H](CO)O2)c(=O)[nH]c1=O,9.41*,i,i,i,i
CC(C)(C)OC(=O)NCCCCCNC(=O)c1[nH]cnc1C(=O)N[C@@H](Cc1ccccc1)C(=O)OCc1ccccc1,i,i,-7.5*,i,i
COc1ccc(-c2csc3ncnc(N4CCN(c5ccccc5[N+](=O)[O-])CC4)c23)cc1,i,i,-7.35*,i,i
CC(=O)NCCC(=O)Nc1cc(S(=O)(=O)N2CCOCC2)ccc1Oc1ccccc1,i,i,i,i,i
CCn1c(SCc2cccc(C(F)(F)F)c2)nnc1-c1ccco1,i,i,i,-6.37*,i
Cc1ccc(-n2c3nc(=O)[nH]c(=O)c-3cc3cc([N+](=O)[O-])ccc32)cc1,i,i,i,i,52.8*
CC(Oc1ccc(Cl)cc1)C(=O)NNC(=S)NC(=O)c1ccco1 (stereo not drawn),i,i,i,i,90.2*
O=C(/C=C1\SC(=O)N(CC(=O)Nc2ccc(Cl)cc2)C1=O)Nc1ccc(F)cc1,i,i,i,i,i
COc1ccc([C@@H]2[C@@H]3C(=O)N(C(C)(C)C)C(=O)[C@@H]3[C@]3(Cc4ccccc4)C(=O)N(c4ccc(C)cc4)C(=O)N23)cc1,i,i,i,i,i
CC(=O)N1N=C(c2ccccc2)CC1c1cn(Cc2ccccc2)c2ccccc12 (stereo not drawn),i,i,i,-4.57*,i
O=C(C[n+]1cc(Br)cc2ccccc21)c1ccc(Cl)cc1,7.36*,i,i,i,i
SMILES,MrgX1 allo act,RGS4 inh,RGS4 act,MrgX1 antag,MrgX1 agonist
CCOC(=O)c1sc2nc(C)nc(NCc3ccc(F)cc3)c2c1C,i,i,i,i,i
COc1ccc2c(C)cc(SCC(=O)N3CCOCC3)nc2c1,i,i,i,i,i
NC(=Nc1ccccc1)Nc1ccccc1,i,i,-8.5*,i,84.1*
CN(C)S(=O)(=O)c1cccc(-c2nn(-c3ccccc3)cc2/C=C2\SC(=S)NC2=O)c1,16.9*,.,.,i,i
CCN(CC(=O)Nc1cccc(OC)c1)C(=O)c1ccco1,i,i,i,i,i
CC(C)c1ccccc1NC(=O)COC(=O)c1c2c(nc3ccccc13)CCN(Cc1ccccc1)C2,i,i,-8.12*,i,i
CCn1c(C)c(C(C)=O)c(N2CCN(C(c3ccccc3)c3ccccc3)CC2)nc1=S,i,i,-7.38*,i,i
CCOC(=O)Cn1c(C)[n+](CC(=O)c2ccccc2)c2ccccc21,i,i,i,i,i
OC(COC1CCCCC1)CN1CCCCC1 (stereo not drawn),i,i,i,i,i
Cc1cc(C)n(C(=O)c2c([N+](=O)[O-])c(C)nn2C)n1,i,i,i,-7.67*,i
CC(C)CN=Cc1c(O)c([N+](=O)[O-])cc2oc3c(c12)CCCC3,i,i,i,-6.22*,i
COC(=O)c1[nH]c2ccc(Br)cc2c1NC(=O)CN1CCCc2ccccc21,i,i,i,i,i
Cc1nn(C)c(C)c1/C=N/N=C1\CCC2C3CCc4cc(O)ccc4C3CCC12C (stereo not drawn),i,i,i,-5.64*,i
COc1ccccc1NC(=S)N(C(C)C)C(C)c1ccccn1 (stereo not drawn),i,i,i,i,i
CCOC(=O)C(=Cc1ccc(Br)cc1)C(=O)OCC,i,i,i,i,i
COc1ccc(NC(=O)C2CC(c3ccccc3Cl)=NO2)cc1 (stereo not drawn),i,i,i,i,i
COc1cc(/C=C2\N=C(c3ccccc3)OC2=O)ccc1OC(C)=O,i,i,i,i,i
CCOC(=O)c1c(S(=O)(=O)NCC(=O)N2CCN(c3ccc(OC)cc3)CC2)c(C)n(C)c1C,i,i,i,i,i
COc1cc(Cl)c(CN2CCCC(CO)(Cc3ccccc3F)C2)cc1OC (stereo not drawn),i,i,i,i,i
CC(C)CN(C(=O)c1nn(C)c(=O)c2ccccc12)c1nc2ccccc2s1,7.04*,i,i,i,i
CC(C)CC1CC(C)(c2csc(NNC(=O)c3ccccc3)n2)OC1=O (stereo not drawn),i,i,i,i,i
